STAT3 act-1 = increases IL-6 driven STAT3 reporter signal; U3A cells, IL-6 STAT3-luciferase reporter, luminescence; 100% = signal with IL-6 EC80 alone; activation (% of control), % at 5.6 µM; actives 0.91% (n = 190,000);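 active = activation above the screen-wide mean of compound activation plus 3 SD, cut at about 130% in these data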;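 also: 0% = background luminescence of wells with medium and substrate only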
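Test system: human U3A cells carrying STAT3-luciferase construct; control set: IL-6-only wells as 100% reference; timing: compound pre-incubation 1 h before IL-6, then 6 h stimulation at 37 °C; also added: IL-6 stimulus at 33 ng/mL final; evaluation: % activation versus median of IL-6-stimulated wells; detection: reporter luminescence signal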
STAT1 inh = STAT1 signaling inhibition; actives 0.35% (n = 200,000); inhibition, % at 5.5 µM; NIH 3T3 STAT1-luciferase reporter, IFN-gamma, luminescence;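 active = inhibition above a set limit, the mean inhibition across all tested compounds plus 3 SD, cut at about 34% in these data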;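 also: 0% = IFN-gamma with DMSO and 100% = IFN-gamma with 300 µM nifuroxazide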
PERK inh = inhibitors of human PERK kinase; Q9NZJ5; CHO PERK-DD fusion, SEAP luminescence translation reporter; inhibition, % at 5.6 µM; actives 0.17% (n = 220,000); AID 1416;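 active = inhibition above the mean inhibition of all tested compounds plus 3 SD, set separately per screening campaign, cut at about 2.9% in these data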;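 also: PERK kinase domain activated by AP20187 dimerizer at 100 nM; 0% = DMSO with dimerizer and 100% = rapamycin at 8.4 µM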
Target sequence (Q9NZJ5 whole entry, looked up, the tested form may be a part): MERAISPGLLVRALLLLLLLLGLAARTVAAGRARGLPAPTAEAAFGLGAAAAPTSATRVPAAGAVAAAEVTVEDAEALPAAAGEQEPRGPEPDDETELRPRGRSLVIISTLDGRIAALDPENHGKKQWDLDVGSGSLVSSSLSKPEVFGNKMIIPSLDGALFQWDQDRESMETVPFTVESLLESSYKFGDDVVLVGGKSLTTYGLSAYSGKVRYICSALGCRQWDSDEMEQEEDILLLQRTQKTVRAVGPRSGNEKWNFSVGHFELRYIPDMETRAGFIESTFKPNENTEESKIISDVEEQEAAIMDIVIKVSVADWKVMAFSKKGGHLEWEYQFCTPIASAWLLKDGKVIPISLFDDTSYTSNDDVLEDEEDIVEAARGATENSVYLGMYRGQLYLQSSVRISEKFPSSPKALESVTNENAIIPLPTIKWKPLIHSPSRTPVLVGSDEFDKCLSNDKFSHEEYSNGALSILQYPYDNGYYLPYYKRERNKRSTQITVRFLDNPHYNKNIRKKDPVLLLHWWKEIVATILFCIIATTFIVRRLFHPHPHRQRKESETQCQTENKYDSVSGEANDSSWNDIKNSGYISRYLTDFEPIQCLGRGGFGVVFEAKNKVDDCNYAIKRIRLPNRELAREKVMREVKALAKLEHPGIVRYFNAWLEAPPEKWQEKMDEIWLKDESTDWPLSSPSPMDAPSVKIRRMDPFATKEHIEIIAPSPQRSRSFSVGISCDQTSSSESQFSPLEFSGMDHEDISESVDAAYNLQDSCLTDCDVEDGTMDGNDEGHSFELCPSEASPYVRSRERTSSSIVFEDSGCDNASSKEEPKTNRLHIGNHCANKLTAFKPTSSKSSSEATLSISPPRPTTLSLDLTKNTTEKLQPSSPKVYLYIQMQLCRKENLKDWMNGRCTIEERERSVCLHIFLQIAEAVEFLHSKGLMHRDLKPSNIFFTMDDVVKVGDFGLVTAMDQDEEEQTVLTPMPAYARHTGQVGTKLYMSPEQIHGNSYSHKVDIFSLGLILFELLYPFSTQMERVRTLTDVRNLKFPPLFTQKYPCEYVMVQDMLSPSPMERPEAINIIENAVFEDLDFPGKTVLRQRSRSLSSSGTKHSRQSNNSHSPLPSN
STAT3 inh = inhibitors of IL-6 induced STAT3 signaling | U3A cells, IL-6 STAT3-luciferase reporter, luminescence; host cell line lacks STAT1 | inhibition, % at 5.5 µM | actives 0.89% (n = 190,000);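 active = inhibition above the mean inhibition across all screened compounds plus 3 SD, cut at about 44% in these data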;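 also: 0% = DMSO only wells and 100% = 100 µM nifuroxazide control wells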
STAT3 act-2 = STAT3 activation, confirmation assay; shares compounds with STAT3 act-1; U3A STAT3-luciferase reporter, IL-6 potentiation, luminescence; U3A cells lack STAT1; 100 means same as IL-6 alone; potentiation (% of control), % at 5.7 µM; actives 64% (n = 1,200); AID 1267;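 active = percent activation of the STAT3 luciferase reporter above a set limit taken from the earlier primary screen, cut at about 130% in these data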;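 also: 0% = background signal of medium plus substrate and 100% = median of IL-6 with DMSO wells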
NFkB act STAT3ct = activates NF-kappaB, counter-screen to STAT3 activators; shares compounds with STAT3 act-1; human cells, NF-kappaB reporter activation; actives 11% (n = 1,200); activation (% of control), % at 5.7 µM; in the data active = activation above about 120%;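 also: reporter induced by TNF-alpha stimulation; 100% = median of stimulated DMSO wells and 0% = no signal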
STAT1 act STAT3c = counter-screen for STAT3 activators: STAT1 activation; shares compounds with STAT3 act-1; NIH 3T3 STAT1-luciferase reporter, IFN-gamma, luminescence; activation (% of control), % at 5.7 µM; actives 13% (n = 1,200);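 active = activation above the solvent-only control well mean plus 3 SD, set per screening run, cut at about 120% in these data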;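 also: 100% = IFN-gamma with DMSO median signal so 100% means no change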
* marks the source's active call; other numbers are inactive results; i = inactive; . = not tested or not shown; + = active, no number. Only some compounds are listed: those with a hit (about 1.8% of all), similar ones and a draw of the others.

SMILES	STAT3 act-1	STAT1 inh	PERK inh	STAT3 inh	STAT3 act-2	NFkB act STAT3ct	STAT1 act STAT3c
Cn1c(-[n+]2c(-c3ccccc3)cc(-c3ccccc3)cc2-c2ccccc2)nc2c([N+](=O)[O-])cccc21	150.5*	11.3	-1.2	-52.9	147.0*	104.2	98.5
O=C(Nc1ccc2c(c1)oc1ccc(S(=O)(=O)N3CCCC3)cc12)C1CC1	154.3*	-1.0	0.0	-60.5	94.0	103.4	102.3
COc1ccccc1-c1n[nH]c(=S)n1-c1ccccc1	137.5*	1.9	0.8	-38.5	104.0	104.3	104.8
O=c1c(C(c2ccccc2)c2c(O)nc3n(c2=O)CCS3)c(O)nc2n1CCS2	101.0	-7.5	-0.1	2.6	.	.	.
NC(=O)c1ccc(NCCCN2CCOCC2)c([N+](=O)[O-])c1	99.6	-5.7	2.0	6.5	.	.	.
O=C(c1ccc(F)cc1)N1CCN2C(=O)c3ccccc3C12c1ccc(Cl)cc1 (stereo not given)	203.8*	26.8	-0.2	-96.7	146.3*	115.5	97.0
CCCCN(CCCC)CP(=O)(c1ccccc1)c1ccccc1	104.0	-4.2	-0.3	-8.0	.	.	.
CCOC(=O)C(C(=O)Nc1nc2ccccc2s1)C1CCCCC1 (stereo not given)	142.6*	-3.5	0.4	-49.2	123.8	109.0	99.9
CCOc1ccc(N/C(SCc2cccc([N+](=O)[O-])c2)=C(/C#N)C(N)=O)cc1	98.2	12.7	-0.3	4.4	.	.	.
Cc1c(NC(=O)COC(=O)c2ccc(S(=O)(=O)N3CCOCC3)cc2)c(=O)n(-c2ccccc2)n1C	105.9	-3.7	0.7	-3.2	.	.	.
COc1ccccc1NS(=O)(=O)c1cccc(C(=O)OCC(=O)Nc2cc(C)on2)c1	101.5	1.7	0.4	1.7	.	.	.
CCOc1ccc(-c2nc3scc(-c4cccs4)c3c(=O)[nH]2)cc1	101.6	-16.9	0.7	1.8	.	.	.
O=C(Nc1ccc2c(c1)oc1ccccc12)C1CC1	143.3*	-19.3	1.3	-45.1	142.4*	130.7*	133.8*
COc1ccc(C2CC3(CC(C)(C)NC(=S)N3)Oc3cc(O)cc(C)c32)cc1OC (stereo not given)	+	-4.2	0.8	i	692.9*	118.4	121.4*
CCOC(=O)c1ccc(NC2=CC(=O)C(=O)c3ccccc32)cc1	144.5*	0.2	0.0	-46.2	128.3	106.8	102.1
COc1ccc(C(=O)OCC(=O)Nc2sccc2C(N)=O)cc1OC	.	.	0.8	.	.	.	.
COc1c(Cl)cnn(-c2ccc(Cl)c(Cl)c2)c1=O	102.5	-7.7	2.1	-1.8	.	.	.
COC(=O)/C(C#N)=C/c1c[nH]c2ccccc12	146.5*	-22.2	-0.6	-35.0	193.4*	128.8*	160.4*
CCCCn1c(=NC(=O)c2ccco2)c(C(=O)OCC)cc2c(=O)n3ccccc3nc21	94.0	-1.4	-1.2	9.4	.	.	.
CCc1ccc2oc(-c3cccc(N)c3)nc2c1	97.1	-17.8	1.2	5.2	.	.	.
Cc1cc(O)c(NC(=O)c2ccc(Br)o2)cc1C	160.8*	11.7	0.8	-70.8	150.6*	115.2	95.3
Cc1cc(Br)ccc1-n1[nH]c(C)c(C=Nc2cccc3nsnc23)c1=O	137.5*	-9.7	0.2	-45.2	133.3*	100.9	98.8
CC(C)CC(=O)Nc1ccc2c(c1)oc1ccccc12	110.6	-57.3	0.4	-9.6	.	.	.
CCOC(=O)C1=C(C)NC(C)=C(C(=O)OCC)C1c1cc2ccc(C)cc2[nH]c1=O	143.1*	7.6	0.3	-46.0	129.2	91.5	98.6
CCn1nnc(-c2ccc(N)cc2)n1	80.6	16.2	0.8	27.2	.	.	.
SMILES	STAT3 act-1	STAT1 inh	PERK inh	STAT3 inh	STAT3 act-2	NFkB act STAT3ct	STAT1 act STAT3c
COc1cc2c(cc1NC(=O)c1cccnc1)oc1ccccc12	109.1	-27.7	-0.6	-10.6	.	.	.
CCCCNCc1cc2ccccc2o1	.	.	-0.4	.	.	.	.
COc1ccc(/C=C2\SC(=S)N(CCCC(=O)Nc3ccccn3)C2=O)cc1OC	96.9	10.5	-0.7	5.9	.	.	.
O=C(N/N=C/c1cccs1)C(=O)Nc1cccc(Cl)c1	85.0	-11.2	1.3	18.6	.	.	.
COc1ccc(Cl)cc1-c1nc(-c2ccc(Br)o2)no1	174.1*	-3.0	0.5	-85.6	159.9*	114.2	117.4
CC(C)N(C(=O)CSc1nnc(Cc2csc(Nc3ccccc3)n2)o1)C(C)C	103.8	11.9	0.0	4.2	.	.	.
COc1ccccc1C1OC2=C(Nc3ccc([N+](=O)[O-])cc3N2)C1=O (stereo not given)	.	.	-0.4	.	.	.	.
COc1ccc(OC)c(-c2nnc(NC(=O)C(C)Sc3nncn3C)s2)c1 (stereo not given)	140.1*	-1.4	0.5	-44.1	118.8	105.2	100.6
Cc1ccc(C)n1-c1nccc(-c2cccs2)n1	139.6*	-4.8	0.8	-35.2	114.8	106.5	103.2
CCC(C)NC(=O)C(NS(=O)(=O)c1cccc2nsnc12)c1ccccc1 (stereo not given)	138.7*	1.0	-1.0	-39.0	95.7	114.7	116.7
Cc1nc(NC(=O)c2ccco2)sc1-c1csc(Nc2ccc(Cl)cc2)n1	145.5*	1.8	-0.7	-56.4	123.8	102.2	100.7
COc1cc(/C=N/NC(=O)c2ccccc2)ccc1O	99.0	-21.8	0.5	2.9	.	.	.
C/C(O)=C(\N=Nc1cc(C)ccc1O)C(N)=O	143.0*	5.3	1.5	-46.0	174.9*	129.0*	135.6*
COc1ccc(C2c3[nH]c4ccccc4c3CCN2C(=O)c2ccc(=O)n(C)n2)c(F)c1 (stereo not given)	148.4*	-9.9	1.4	-50.3	153.5*	104.2	107.7
Cc1ccc(-n2c(C)nc3oc4ccccc4c(=O)c3c2=O)cc1	148.8*	-18.8	0.4	-54.9	159.1*	121.8*	135.1*
O=C(OCc1nc2ccccc2s1)c1cnccn1	136.2*	-16.6	1.4	-37.1	145.8*	119.3	139.9*
Cn1c(Cc2c[nH]c3ccccc23)n[nH]c1=S	155.0*	2.5	0.7	-54.5	132.6	104.3	94.8
O=C(Nc1ccccc1)OCc1cc(-c2ccccc2Cl)on1	89.8	-28.6	1.0	19.4	.	.	.
O=C(O)c1sccc1SCc1ccc(Cl)cc1Cl	137.3*	-0.2	0.2	-39.2	116.1	103.4	90.7
Cc1cc(NC(=O)Cc2cccs2)no1	143.3*	0.9	1.4	-47.4	130.8	108.3	99.8
Cc1ccc(NC(=O)COC(=O)CNC(=O)c2ccco2)cc1	99.4	-2.1	-0.5	2.5	.	.	.
COc1cccc(-c2nc(N3CC(C)CC(C)C3)c3ccccc3n2)c1O (stereo not given)	138.5*	3.9	0.7	-36.9	131.2	106.2	97.7

Screening data from PubChem.
